# Keap1 Nrf2 FP – inhibitors of human Keap1-Nrf2 protein-protein interaction. Q14145. Keap1 Kelch-Nrf2 peptide fluorescence polarization, 1536-well. inhibition, % at 9.4 µM. 340,000 tested, 0.15% active. AID 504523; in the data active = inhibition above about 12%;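 note: human Keap1 Kelch domain with fluorescein labeled Nrf2 9mer peptide probe; 0% = neutral control wells and 100% = peptide positive control; higher means more block of Keap1 binding to Nrf2 peptide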
# Target sequence (Q14145 whole entry, looked up, the tested form may be a part): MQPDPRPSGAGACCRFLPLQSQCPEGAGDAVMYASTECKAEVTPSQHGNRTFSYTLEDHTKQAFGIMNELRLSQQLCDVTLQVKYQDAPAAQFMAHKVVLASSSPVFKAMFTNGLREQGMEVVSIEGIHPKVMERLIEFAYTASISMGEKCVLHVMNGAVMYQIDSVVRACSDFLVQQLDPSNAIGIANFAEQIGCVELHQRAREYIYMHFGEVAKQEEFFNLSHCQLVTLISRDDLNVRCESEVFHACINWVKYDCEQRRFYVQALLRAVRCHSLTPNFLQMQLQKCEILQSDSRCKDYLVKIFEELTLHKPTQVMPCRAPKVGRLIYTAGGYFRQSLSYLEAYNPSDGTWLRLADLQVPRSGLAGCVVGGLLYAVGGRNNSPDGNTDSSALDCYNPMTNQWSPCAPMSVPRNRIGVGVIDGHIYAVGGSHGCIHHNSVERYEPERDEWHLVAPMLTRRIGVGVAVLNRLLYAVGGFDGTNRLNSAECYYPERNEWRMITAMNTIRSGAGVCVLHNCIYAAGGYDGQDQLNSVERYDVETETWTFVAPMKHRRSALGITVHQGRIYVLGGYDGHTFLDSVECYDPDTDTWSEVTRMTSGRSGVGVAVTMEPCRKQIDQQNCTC
# CAL PDZ FP-1 – human CAL PDZ-peptide interaction inhibition | purified CAL PDZ, TMR-peptide fluorescence polarization, 1 h | 330,000 tested, 0.02% active | AID 504414 | Q9HD26 | inhibition, % at 20 µM;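 active = highest replicate inhibition of at least 40%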;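 note: plate controls were DMSO neutral control wells for no effect and unlabeled competitor peptide control wells for full effect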
#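 Material: tagged CAL PDZ protein CerCALP, purified; buffer or medium: sodium phosphate/NaCl buffer pH 7.4 with TCEP, IgG, Thesit; also added: fluorescent TMR peptide probe; schedule: 1 h incubation at room temperature before polarization reading; technique: fluorescence polarization from S- and P-plane intensities, G-factor corrected; control set: unlabelled peptide and DMSO controls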
# CAL PDZ FP-2 – inhibitors of human CAL PDZ peptide binding. purified CAL PDZ, TMR-peptide fluorescence polarization, 1 h. Q9HD26. inhibition, % at 24.9 µM. 300,000 tested, 0.92% active;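 active = mean inhibition of at least 30% with at least half of replicates also reaching 30%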;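 note: 0% = DMSO neutral control and 100% = excess unlabeled competitor peptide PRC23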
# miR-122 sensor – inhibitors of miR-122 in Huh7 cells; Huh7 miR-122 Renilla luciferase sensor, 48 h; neutral wells = 0, positive control = 100; 340,000 tested, 0.3% active; AID 602342; activation (reporter increase), % at 12.5 µM;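 active = mean replicate activation score at least 90 and every replicate individually at or above 90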;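 note: higher luciferase means less miR-122 activity so hits act as miR-122 inhibitors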
# C-LANA FP – blocks KSHV LANA C-terminal domain binding to DNA. 340,000 tested, 0.078% active. MBP-C-LANA/FAM-LBS DNA binding, fluorescence polarization. AID 504423. inhibition, % at 9 µM;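 active = highest replicate inhibition at or above 60% at 9 µM, even if other replicates fall short; inactive = all replicates below 60% inhibition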;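 note: 0% = neutral control wells and 100% = 4 µM acridine orange control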
# Starred values were filed as active, the others as inactive; . = no result given; + = active, no number; [ ] = dose if it differs, or a comment. In the library only some 1.1% were active in any assay of this set; here they are far more common.
SMILES,Keap1 Nrf2 FP,CAL PDZ FP-1,CAL PDZ FP-2,miR-122 sensor,C-LANA FP
Cc1ccc(S(=O)(=O)Nc2cccc3c2O[C@@H](CN(C)C(=O)NC2CCCCC2)[C@@H](C)CN([C@H](C)CO)C3=O)cc1,.,.,.,1[16.7 µM],.
Cc1cc(C)c2c3c(sc2n1)C(=O)N(c1ccccc1C)CC(=O)N3,-5,-1,74*,.,0
O=C(CSc1nnc(CNC(=O)c2cccs2)o1)Nc1ccccc1C(F)(F)F,4,-1,103*,-7,0
C[C@@H]1CN([C@@H](C)CO)C(=O)c2cc(NC(=O)NC3CCCCC3)ccc2O[C@@H]1CN(C)Cc1ccc(Oc2ccccc2)cc1,.,.,.,46[16.7 µM],.
COc1ccc(OC)c(NC(=O)[C@H]2CC=CC[C@H]2C(=O)O)c1,-2,-3,.,11,1
Cc1cc(NC(=O)CSc2ccc(-c3cccc([N+](=O)[O-])c3)nn2)no1,-2,0,56*,-1,-11
O=C(N[C@H]1CC[C@H](CCNS(=O)(=O)Cc2ccccc2)O[C@@H]1CO)c1cnccn1,.,.,.,-2[16.7 µM],.
COc1n[nH]c(C(=O)Nc2nc3ccccc3s2)c1[N+](=O)[O-],-2,-1,66*,.,1
CCn1c(SCC(=O)Nc2cc(C)on2)nnc1-c1cccc(C)c1,5,0,48*,-3,1
C[C@H](CO)N1C[C@H](C)[C@@H](CN(C)Cc2ccc(Oc3ccccc3)cc2)Oc2c(NC(=O)c3ccncc3)cccc2C1=O,-6,-1,-1,111*[16.7 µM],-2
C[C@H](CO)N1C[C@H](C)[C@@H](CN(C)S(=O)(=O)c2ccc(Cl)cc2)OCCCC[C@H](C)Oc2ccc(NS(=O)(=O)c3cn(C)cn3)cc2C1=O,.,.,.,0[16.7 µM],.
O=C(COc1ccc(-n2cnnn2)cc1)NC(=O)NCc1ccccc1,-5,-2,50*,-1,0
C[C@H]1CN([C@@H](C)CO)C(=O)Cc2cc(NS(=O)(=O)c3ccc(Cl)cc3)ccc2O[C@@H]1CN(C)S(=O)(=O)c1ccc(F)cc1,.,.,.,-1[16.7 µM],.
O=C(CSc1nnnn1-c1ccccc1)c1ccc(O)cc1O,5,-2,43*,9,-2
Cc1cc(C)c(S(=O)(=O)NCCCn2ccnc2)cc1C,-1,-1,-1,129*,0
O=C(Nc1cccnc1)c1cccc(S(=O)(=O)N2CCc3ccccc32)c1,-1,-3,73*,.,-1
O=C(CN1C(=O)NC(c2ccc(F)cc2)C1=O)NC1CCCCC1 (configuration not stated),4,-1,88*,.,-1
CCCNC(=O)[C@H]1[C@H](CO)[C@H]2Cn3c(ccc(/C=C/c4ccccc4)c3=O)[C@@H]1N2C(=O)c1ccccc1,.,.,.,-4[16.7 µM],.
Cc1cc(C(=O)N2CCCC(N3CCN(c4ccccc4C)CC3)C2)n(C)n1 (configuration not stated),3,0,31*,-4,0
C/C(=N\NC(=O)c1cc(-c2cccs2)nc2ccccc12)c1ccccn1,-4,0,-1,151*,-1
Cc1ccc2[nH]c3c(c2c1)CN(C(=O)CN1CCCc2ccccc21)CC3,-2,-1,58*,16,0
O=S(=O)(Nc1ccc(N2CCOCC2)cc1)c1cc(Cl)ccc1Cl,0,-3,1,94*,4
Cn1c(C(=O)N2CCN(c3ccccc3)CC2)cc2cc(Cl)ccc21,-2,-1,74*,-1,2
C[C@@H]1CN([C@@H](C)CO)C(=O)c2cccc(NS(=O)(=O)c3ccccc3)c2O[C@@H]1CN(C)Cc1ccc(C(=O)Nc2ccccc2N)cc1,.,.,.,181*[16.7 µM],.
O=C(NCCC1=CCCCC1)C1CCC(=O)N(Cc2cccc(C(F)(F)F)c2)C1 (configuration not stated),0,0,36*,-2,-2
SMILES,Keap1 Nrf2 FP,CAL PDZ FP-1,CAL PDZ FP-2,miR-122 sensor,C-LANA FP
CO[C@H]1CN(C)C(=O)c2ccc(NC(C)=O)cc2OC[C@H](C)N(Cc2cc(F)ccc2F)C[C@H]1C,.,.,.,14[16.7 µM],.
CCn1ncc(CN2CCC(Oc3ccc(C(=O)N4CCCC4)cc3)CC2)c1C,-5,0,.,3,-1
O=C(C[C@@H]1C=C[C@@H](NC(=O)c2cccc(F)c2)[C@@H](CO)O1)NCc1ccccc1,.,.,.,-16[16.7 µM],.
COc1ccc(NC(=O)N(C)C[C@H]2OCCCC[C@@H](C)Oc3ccc(NS(=O)(=O)c4ccc(OC)cc4)cc3C(=O)N([C@H](C)CO)C[C@@H]2C)cc1,.,.,.,8[16.7 µM],.
O=S(=O)(c1ccccc1)N1CCN(CCc2ccccc2)CC1,-1,-5,69*,-5,-1
C[C@@H]1CCCCO[C@@H](CN(C)C(=O)Cc2ccccc2)[C@H](C)CN([C@@H](C)CO)C(=O)c2cc(NC(=O)c3ccccc3)ccc2O1,.,.,.,-5[16.7 µM],.
COc1ccccc1NS(=O)(=O)c1ccc2ccccc2c1,-1,-1,-4,28,0
C[C@H](CO)N1C[C@H](C)[C@H](CN(C)C(=O)Nc2ccccc2)Oc2ccc(NC(=O)Cc3ccccc3)cc2CC1=O,.,.,.,3[16.7 µM],.
